High-throughput results as filed in PubChem BioAssay.
Hits are enriched below; roughly 2.1% of the tested compounds scored in any of these assays.
RanGTP-Imp inh – inhibitors of RanGTP-importin-beta interaction, primary screen, biochemical, FRET, CFP-Ran, YFP-importin-beta, homogeneous. cell-free CFP-Ran/YFP-importin-beta FRET ratio. inhibition, % (no concentration beside the values). 300,000 compounds, 1.1% hits. AID 2216;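 active = more than half of the replicate wells show a fall in the fluorescence ratio signal beyond about 16%, limit read from the data, passing the limit was not always enough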;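 also: 0% = DMSO wells and 100% = Ran loaded with GDP instead of GTP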
Runt-SMMHC FRET – Runt domain-CBFb-SMMHC interaction inhibition; 220,000 compounds, 0.74% hits; inhibition, % at 20 µM; Cerulean-Runt/Venus-CBFb-SMMHC FRET ratio 530/480, 1 h; AID 1434;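 active = mean inhibition across duplicate retests at 20 µM reaching about 50%, limit read from the data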;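 also: 0% = DMSO wells and 100% = wells with excess untagged CBFb-SMMHC; inhibitors lower the FRET ratio by blocking Runt binding to CBFb-SMMHC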
Runt-CBFb FRET – Runt domain-CBFb interaction inhibition | Q01196+Q13951 | Cerulean-Runt/Venus-CBFb FRET ratio 530/480, 1 h | inhibition, % at 20 µM | 220,000 compounds, 0.46% hits;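 active = inhibition over about 50% at 20 µM in the single-dose screen, limit read from the data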;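 also: 0% = DMSO wells and 100% = excess unlabeled CBFb competitor control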
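Buffer or medium: Tris pH 7.5 buffer with BSA. Assay system: Cerulean-labeled Runt domain protein. Amount: each fluorescent fusion protein 100 nM. Read-out basis: loss of energy transfer signal. Incubation: 1 h compound exposure, room temperature. Probe or stimulus: Venus-CBFb binding partner, 100 nM. Detection: FRET, excitation 422 nm, emission at 530 and 480 nm.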
MEX-5 binding – C. elegans MEX-5 TCR-2 RNA binding activity. AID 1832. 300,000 compounds, 0.38% hits. MEX-5/FITC-TCR2 RNA binding, fluorescence polarization; stronger effect = lower value. Q9XUB2. activity score (negative = inhibition of binding), % at 10 µM;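 active = inhibition past about -25% in most replicates, and total fluorescence under double the plate's negative control median, limit read from the data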;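 also: 0% = DMSO and -100% = 5 µM competing unlabeled TCR2 RNA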
Target sequence (Q9XUB2 whole entry, looked up): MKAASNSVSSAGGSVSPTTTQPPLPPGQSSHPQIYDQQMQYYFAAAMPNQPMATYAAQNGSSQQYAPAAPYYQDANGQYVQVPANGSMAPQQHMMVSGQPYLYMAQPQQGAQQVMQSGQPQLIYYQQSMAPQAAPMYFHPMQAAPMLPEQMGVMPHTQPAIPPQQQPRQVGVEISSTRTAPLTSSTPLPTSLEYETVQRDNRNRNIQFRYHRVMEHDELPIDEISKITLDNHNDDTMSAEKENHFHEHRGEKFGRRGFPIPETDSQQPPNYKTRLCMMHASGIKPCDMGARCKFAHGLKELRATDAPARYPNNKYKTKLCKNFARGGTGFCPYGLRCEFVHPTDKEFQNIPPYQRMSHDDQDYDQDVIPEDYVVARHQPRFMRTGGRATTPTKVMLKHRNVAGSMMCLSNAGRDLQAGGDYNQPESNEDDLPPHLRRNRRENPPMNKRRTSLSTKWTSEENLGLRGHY
KLK7 zymogen act – proKLK7 (human) activation, primary screen; P49862; purified proKLK7, EDANS-DABCYL substrate fluorescence; 100% is mature enzyme control, 0% vehicle; activation, % at 7 µM; 370,000 compounds, 0.9% hits; AID 652039;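 active = activation above the mean of all tested compounds plus 3 SD, computed per campaign excluding outliers beyond control limits, cut at about 13% in these data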
* marks the source's active call; other numbers are inactive results.

Cc1cc(C)cc(-n2c(C)cc(/C=C3\C(=N)N4N=C(CC(C)C)SC4=NC3=O)c2C)c1 was read as RanGTP-Imp inh 5, Runt-SMMHC FRET -61, Runt-CBFb FRET -52, MEX-5 binding 2 and KLK7 zymogen act -1.
`CN1CCc2c(sc3nc(SCC(N)=O)n(-c4ccc(Cl)cc4)c(=O)c23)C1` gave RanGTP-Imp inh 12, MEX-5 binding 5 and KLK7 zymogen act -5.
CCCCc1c(O)nc2ccccn2c1=O was read as RanGTP-Imp inh 4, Runt-SMMHC FRET 1, Runt-CBFb FRET 0, MEX-5 binding 3 and KLK7 zymogen act 0.
For O=C(Nc1cccnc1Cl)c1cc2c(s1)-c1ccccc1OC2 the results were RanGTP-Imp inh 2, MEX-5 binding 0 and KLK7 zymogen act -83.
Screening COc1cccc(OC)c1C(=O)Nc1ccc(CN2CCOCC2)cc1 returned RanGTP-Imp inh 9, Runt-SMMHC FRET -2, Runt-CBFb FRET 0, MEX-5 binding -2 and KLK7 zymogen act 0.
Screening CC1(C)CC(=O)C=C(Nc2ccc(F)cc2)C1 returned RanGTP-Imp inh 27*, Runt-SMMHC FRET -5, Runt-CBFb FRET 1, MEX-5 binding 3 and KLK7 zymogen act 1.
Screening COc1cccc(-c2cc(C(F)(F)F)n3nc(N)nc3n2)c1 returned RanGTP-Imp inh 3, Runt-SMMHC FRET 4, Runt-CBFb FRET 3, MEX-5 binding 2 and KLK7 zymogen act 1.
Screening COc1ccc(/C=C2\C(=O)NC(=S)N2C(=O)c2ccc(C)cc2)cc1 returned RanGTP-Imp inh 8, Runt-SMMHC FRET 10, Runt-CBFb FRET 4, MEX-5 binding -26* and KLK7 zymogen act -1.
For CSc1nc(NCC(C)C)c2c3c(sc2n1)CN(C)CC3 the results were RanGTP-Imp inh 17*, Runt-SMMHC FRET 60, Runt-CBFb FRET 5, MEX-5 binding -2 and KLK7 zymogen act 1.
Screening O=C(NCc1ccccc1)C(c1ccncc1)N(C(=O)c1csnn1)c1ccccc1F (configuration not stated) returned RanGTP-Imp inh 2, MEX-5 binding 2 and KLK7 zymogen act 1.
`COc1ccc2c(c1)O/C(=C\c1sccc1C)C2=O` gave RanGTP-Imp inh 29*, Runt-SMMHC FRET 15, Runt-CBFb FRET 3, MEX-5 binding -1 and KLK7 zymogen act 0.
Screening Cc1cccc(NC(=O)/C(C#N)=C/c2cn(CC(=O)NCc3ccco3)c3ccccc23)c1C returned RanGTP-Imp inh 57*, Runt-SMMHC FRET -46, Runt-CBFb FRET -60, MEX-5 binding 3 and KLK7 zymogen act 2.
`Cc1c(C)c2c(OCC(=O)NCc3ccncc3)cc3c(c2oc1=O)CCC(C)(C)O3` gave RanGTP-Imp inh -5, MEX-5 binding 0 and KLK7 zymogen act -7.
Screening CCc1ccc[n+](-c2nc3ccccc3nc2C(=C=[N-])C#N)c1 returned RanGTP-Imp inh 31*, Runt-SMMHC FRET 5, Runt-CBFb FRET -17, MEX-5 binding -13 and KLK7 zymogen act 3.
CCC1CCCCN1C(=O)Nc1cc(Cl)ccc1OC (configuration not stated) was read as RanGTP-Imp inh 0, Runt-SMMHC FRET -2, Runt-CBFb FRET 2, MEX-5 binding -2 and KLK7 zymogen act 0.
`N#CC1=C(N)Oc2ccc3ccc(O)cc3c2C1c1ccsc1` (configuration not stated) gave RanGTP-Imp inh -5, Runt-SMMHC FRET -3, Runt-CBFb FRET 6, MEX-5 binding -47* and KLK7 zymogen act 0.
`O=[N+]([O-])c1ccc(N=Cc2sc3ccccc3c2O)cc1` gave RanGTP-Imp inh 37*, Runt-SMMHC FRET 105*, Runt-CBFb FRET 40, MEX-5 binding -1 and KLK7 zymogen act 0.
For Cc1ccc(C(=O)COC(=O)CNC(=O)c2ccccc2)s1 the results were KLK7 zymogen act 0.
For CC1=CC(c2ccc(Cl)cc2)n2nc(NC(=O)CCCC(=O)O)nc2N1 (configuration not stated) the results were RanGTP-Imp inh inconclusive, MEX-5 binding 0 and KLK7 zymogen act 6.
`CCOC(=O)c1c2ccc(OCC(=O)N/N=C/c3ccc(Cl)cc3)cc2n2ccccc12` gave RanGTP-Imp inh 41*, Runt-SMMHC FRET -62, MEX-5 binding inconclusive and KLK7 zymogen act -1.
Cc1cc(NCCCO)n2nc(-c3cccs3)cc2n1 was read as RanGTP-Imp inh -2, Runt-SMMHC FRET -6, Runt-CBFb FRET 1, MEX-5 binding 2 and KLK7 zymogen act 2.
Screening CCN1C(=C(C#N)C#N)C=Cc2cc(C)ccc21 returned RanGTP-Imp inh 52*, Runt-SMMHC FRET 77*, Runt-CBFb FRET -36, MEX-5 binding 0 and KLK7 zymogen act 1.
`Cc1cc(N)n2nc(C)c(-c3ccccc3)c2n1` gave RanGTP-Imp inh inconclusive, Runt-SMMHC FRET -11, Runt-CBFb FRET 95*, MEX-5 binding 1 and KLK7 zymogen act 0.
Screening COC(=O)c1ccc(Cn2cnc3cnccc32)cc1 returned RanGTP-Imp inh 0, MEX-5 binding 3 and KLK7 zymogen act 1.
CCOc1ccc(-c2csc(NC(=O)c3ccc(S(=O)(=O)N4CCc5ccccc5C4)cc3)n2)cc1 was read as RanGTP-Imp inh 4, Runt-SMMHC FRET -5, Runt-CBFb FRET -4, MEX-5 binding 1 and KLK7 zymogen act 1.
For CN1CCc2c(C#N)c(N3CCCCC3)nc(N3CCOCC3)c2C1 the results were RanGTP-Imp inh 0 and MEX-5 binding 1.
Screening CSc1ncccc1C(=O)OCC(=O)NC1CCC(C)CC1 (configuration not stated) returned KLK7 zymogen act -1.
`COc1ccc(OC)c(NC(=O)c2cc3oc4ccccc4c3cc2O)c1` gave RanGTP-Imp inh 4, Runt-SMMHC FRET 96*, Runt-CBFb FRET 46, MEX-5 binding 1 and KLK7 zymogen act 0.
Screening COc1cc(C(=O)N2CCN(C)C(C)C2)ccc1OC1CCN(C(C)=O)CC1 (configuration not stated) returned RanGTP-Imp inh 1, MEX-5 binding 0 and KLK7 zymogen act 0.
`COc1ccc(Nc2cc(Cl)nc(N)n2)cc1OC` gave RanGTP-Imp inh 18*, Runt-SMMHC FRET 6, Runt-CBFb FRET 2, MEX-5 binding 1 and KLK7 zymogen act 0.
Screening N=c1c2c(ncn1Cc1ccco1)Oc1ccc3ccccc3c1C2c1ccccc1 (configuration not stated) returned RanGTP-Imp inh -1, Runt-SMMHC FRET -1, Runt-CBFb FRET -1, MEX-5 binding 2 and KLK7 zymogen act 0.
`N#CC1=C(N)N(c2ccccc2C#N)C2=C(C(=O)CCC2)C1c1ccsc1` (configuration not stated) gave RanGTP-Imp inh 30*, Runt-SMMHC FRET 18, Runt-CBFb FRET 15, MEX-5 binding -2 and KLK7 zymogen act 0.
O=C(O)C1CCN(c2nc(-c3ccccc3)c3cc(Br)ccc3n2)CC1 was read as RanGTP-Imp inh inconclusive, MEX-5 binding -3 and KLK7 zymogen act -3.
`CSc1sccc1/C=N/O` gave RanGTP-Imp inh 5, Runt-SMMHC FRET -1, Runt-CBFb FRET 2, MEX-5 binding -2 and KLK7 zymogen act 0.
